Here are results for 6 compounds from ChEMBL document CHEMBL1154682, “Discovery of novel benzoxazinones as potent and orally active long chain fatty acid elongase 6 inhibitors” (J Med Chem, 2009).

A word on the IC50: it is the midpoint of a concentration-inhibition curve. As usually defined, the fraction unbound is free concentration divided by total concentration. The low end stands for little free substance, the high end for much free substance.

The target in data set [1] is T1, Very long chain fatty acid elongase 6 (Homo sapiens, UniProt Q9H5J4).
T1 sequence (Q9H5J4 whole entry): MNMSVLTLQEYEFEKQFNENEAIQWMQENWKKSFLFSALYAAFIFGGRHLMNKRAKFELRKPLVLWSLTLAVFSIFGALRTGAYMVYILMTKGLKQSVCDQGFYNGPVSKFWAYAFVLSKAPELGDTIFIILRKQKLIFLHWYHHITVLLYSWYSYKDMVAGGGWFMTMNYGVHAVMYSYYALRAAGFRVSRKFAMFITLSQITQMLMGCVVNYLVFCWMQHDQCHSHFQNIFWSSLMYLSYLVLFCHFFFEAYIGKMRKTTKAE
As to the kind of experiment: Inhibition of human ELOVL6 expressed in Pichia pastoris using palmitoyl-CoA by long chain fatty acyl-CoA elongation assay. In a few lines: (§1)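 Microsomes (3 μg) from Pichia pastoris SMD1168 expressing FLAG-tagged human or mouse ELOVL6 were incubated 1 h at 37 °C in 100 mM potassium phosphate pH 6.5 with 40 μM palmitoyl-CoA, 20 μM malonyl-CoA plus [14C]-malonyl-CoA, 500 μM NADPH, 200 μM BSA and 1 μM rotenone. DMSO was 1.0% final. After HCl hydrolysis, filter-retained 14C was counted. IC50 came from nonlinear regression on % of control.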

Data set [2] addresses T2, Very long chain fatty acid elongase 6 (Mus musculus, UniProt Q920L5).
T2 sequence (Q920L5 whole entry): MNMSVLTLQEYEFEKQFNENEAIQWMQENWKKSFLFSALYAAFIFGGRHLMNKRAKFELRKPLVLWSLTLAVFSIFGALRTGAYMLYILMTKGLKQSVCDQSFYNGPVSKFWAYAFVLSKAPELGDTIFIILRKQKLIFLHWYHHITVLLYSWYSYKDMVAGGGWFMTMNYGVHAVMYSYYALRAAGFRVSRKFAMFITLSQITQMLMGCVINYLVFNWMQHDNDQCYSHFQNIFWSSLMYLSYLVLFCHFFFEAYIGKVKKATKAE
As to the kind of experiment: Inhibition of mouse ELOVL6 expressed in Pichia pastoris using palmitoyl-CoA by long chain fatty acyl-CoA elongation assay. In a few lines:
as §1

For data set [3], the target named is T2, Very long chain fatty acid elongase 6. As to the kind of experiment: Inhibition of ELOVL6 in mouse H2.35 cells assessed as elongation index. The format is cell-based. In a few lines: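 Subconfluent mouse hepatoma H2.35 cells were kept at 33 °C in DMEM with 200 nM dexamethasone and 4% FBS. Lipids were hydrolysed in NaOH at 70 °C, and fatty acids extracted and quantified by radio-HPLC. Elongation index = (C18:0 + C18:1) / (C16:0 + C16:1).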

A short description of data set [4]: Unbound fraction in C57BL/6N mouse plasma. Format: ADME, cell-free. The essentials: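 Equilibrium dialysis was run with C57BL/6N mouse plasma adjusted to pH 7.4 and spiked with 1 μM compound, dialysed against PBS for 6 h at 37 °C. Both sides were analysed by LC-MS/MS. Unbound fraction = Cf/Cp × 100. Mean of n = 3.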

In data set [1], `O=C1Nc2ccc(Cl)cc2C(CNC(=O)c2ccc(-c3ccccc3)cc2)(C(F)(F)F)O1` (centres undefined) registered an IC50 of over 10000 nM. `O=C1Nc2ccc(-n3cccn3)cc2C(CNC(=O)c2ccc(F)cc2)(C(F)(F)F)O1` (single isomer, unassigned; (+)): the IC50 stood at 29 nM in data set [2] and 58 nM in data set [3]. As to `CS(=O)(=O)c1ccc(C(=O)NCC2(C(F)(F)F)OC(=O)Nc3ccc(Cl)cc32)cc1` (centres undefined), the half-maximal inhibitory concentration (IC50) in data set [1] is over 10000 nM. In turn, `O=C(NCC1(C(F)(F)F)OC(=O)Nc2ccc(Cl)cc21)Nc1ccc(F)cc1` (single isomer, unassigned; (-)) gave a fraction unbound in data set [4] of 0.005. Moreover, the half-inhibitory concentration (IC50) was 31 nM in data set [2] and 377 nM in data set [3].

In data set [1], `O=C(Nc1ccc(F)cc1)OCC1(C2CC2)OC(=O)Nc2ccc(Cl)cc21` (centres undefined) yielded an IC50 of 1410 nM. The compound `O=C1Nc2ccc(Cl)cc2C(CNC(=O)c2ccc(F)cc2)(C(F)(F)F)O1` (centres undefined) returned a fraction unbound in data set [4] of 0.053.
